Activity calls are given as the source filed them. The rule behind the calls is not given here.
How the values were obtained:
Calf thymus DNA = experiment: Displacement of thiazole orange from calf thymus duplex DNA after 5 mins in presence of KCl by fluorescence assay; assay type: nucleic-acid assay, Bos taurus
Quadruplex DNA [1] = experiment: Binding affinity to human c-Kit1 G-quadruplex DNA assessed as stabilization of parallel stranded topology after 5 mins in presence of KCl by CD spectroscopic method; assay type: nucleic-acid assay
In short: (§1)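 CD spectra of 5 µM G4 DNA in 10 mM Tris-HCl pH 7.4, 100 mM KCl, 0.1 mM EDTA, with or without ligand. Mixtures were heated 95 °C for 5 min and slowly cooled to room temperature. Recorded 200–400 nm at 25 °C, 100 nm/min, 2 s response, 1 cm cell; average of three scans.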

Quadruplex DNA [2] = experiment: Binding affinity to human telomeric G-quadruplex DNA at 0.6 uM after 5 mins in presence of KCl by fluorescence spectroscopic method; assay type: nucleic-acid assay
In short: (§2)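 Fluorescence titration at 25 °C with 0.6 µM ligand in 10 mM Tris-HCl pH 7.4, 100 mM KCl, 0.1 mM EDTA. Preformed G4 DNA was added stepwise, with 5 min incubation before each spectrum. Excitation 330 nm; emission 350–550 nm, slit 5 nm.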

Quadruplex DNA [3] = experiment: Binding affinity to human c-Kit2 G-quadruplex DNA assessed as change in melting temperature in presence of KCl by CD spectroscopic method; assay type: nucleic-acid assay
In short: (§3)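 CD melting of 5 µM G4 DNA in 10 mM Tris-HCl pH 7.4, 25 mM KCl, 0.1 mM EDTA. Ligand was present during folding (heating, slow cooling). Spectra 200–400 nm over 20–96 °C in 2 °C steps, buffer blank subtracted. Tm was taken from normalized ellipticity at the positive maximum (262 nm for promoter G4s). ΔTm = ligand-bound minus DNA alone; average of two independent experiments.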

Quadruplex DNA [4] = experiment: Binding affinity to human c-Myc G-quadruplex DNA at 0.6 uM after 5 mins in presence of KCl by fluorescence spectroscopic method; assay type: nucleic-acid assay; in short: as §2
Quadruplex DNA [5] = experiment: Displacement of thiazole orange from human c-Kit2 G-quadruplex DNA after 5 mins in presence of KCl by fluorescence assay; assay type: nucleic-acid assay
In short: (§4)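 Thiazole orange displacement from a G4 DNA–TO complex (1 µM TO + 0.5 µM G4 DNA) in 10 mM Tris-HCl pH 7.4, 100 mM KCl, 0.1 mM EDTA. Ligand was added in increasing steps, with 5 min incubation each. Fluorescence read at ex 501/em 531 nm; % displacement = 100 − (Ft/F0 × 100). DC50 is the ligand concentration giving 50% displacement, read from plots; average of two independent experiments.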

Quadruplex DNA [6] = experiment: Binding affinity to human c-Myc G-quadruplex DNA assessed as change in melting temperature in presence of KCl by CD spectroscopic method; assay type: nucleic-acid assay; in short: as §3
Quadruplex DNA [7] = experiment: Induction of conformational changes in human telomeric G-quadruplex DNA assessed as inversion from potassium ion stabilized hybrid type mixed parallel/antiparallel G-quadruplex to stable telomere parallel-stranded G-quadruplex after 5 mins in presence of KCl by CD spectroscopic method; assay type: nucleic-acid assay; in short: as §1
Quadruplex DNA [8] = experiment: Binding affinity to human c-Kit1 G-quadruplex DNA assessed as change in melting temperature in presence of KCl by CD spectroscopic method; assay type: nucleic-acid assay; in short: as §3
Quadruplex DNA [9] = experiment: Binding affinity to human VEGF G-quadruplex DNA assessed as stabilization of parallel stranded topology after 5 mins in presence of KCl by CD spectroscopic method; assay type: nucleic-acid assay; in short: as §1
Quadruplex DNA [10] = experiment: Binding affinity to human c-Myc G-quadruplex DNA assessed as stabilization of parallel stranded topology after 5 mins in presence of KCl by CD spectroscopic method; assay type: nucleic-acid assay; in short: as §1
Quadruplex DNA [11] = experiment: Binding affinity to human VEGF G-quadruplex DNA at 0.6 uM after 5 mins in presence of KCl by fluorescence spectroscopic method; assay type: nucleic-acid assay; in short: as §2
Quadruplex DNA [12] = experiment: Binding affinity to human c-Kit2 G-quadruplex DNA at 0.6 uM after 5 mins in presence of KCl by fluorescence spectroscopic method; assay type: nucleic-acid assay; in short: as §2
Quadruplex DNA [13] = experiment: Binding affinity to human c-Kit1 G-quadruplex DNA at 0.6 uM after 5 mins in presence of KCl by fluorescence spectroscopic method; assay type: nucleic-acid assay; in short: as §2
Quadruplex DNA [14] = experiment: Binding affinity to human Bcl2 G-quadruplex DNA at 0.6 uM after 5 mins in presence of KCl by fluorescence spectroscopic method; assay type: nucleic-acid assay; in short: as §2
Quadruplex DNA [15] = experiment: Binding affinity to human c-Kit2 G-quadruplex DNA assessed as stabilization of parallel stranded topology after 5 mins in presence of KCl by CD spectroscopic method; assay type: nucleic-acid assay; in short: as §1
Quadruplex DNA [16] = experiment: Displacement of thiazole orange from human c-Kit1 G-quadruplex DNA after 5 mins in presence of KCl by fluorescence assay; assay type: nucleic-acid assay; in short: as §4
Quadruplex DNA [17] = experiment: Displacement of thiazole orange from human VEGF G-quadruplex DNA after 5 mins in presence of KCl by fluorescence assay; assay type: nucleic-acid assay; in short: as §4
Quadruplex DNA [18] = experiment: Induction of conformational changes in human Bcl2 G-quadruplex DNA assessed as inversion from potassium ion stabilized hybrid type mixed parallel/antiparallel G-quadruplex to stable telomere parallel-stranded G-quadruplex after 5 mins in presence of KCl by CD spectroscopic method; assay type: nucleic-acid assay; in short: as §1
Quadruplex DNA [19] = experiment: Binding affinity to human Bcl2 G-quadruplex DNA assessed as change in melting temperature in presence of KCl by CD spectroscopic method; assay type: nucleic-acid assay; in short: as §3
Quadruplex DNA [20] = experiment: Displacement of thiazole orange from human c-Myc G-quadruplex DNA after 5 mins in presence of KCl by fluorescence assay; assay type: nucleic-acid assay; in short: as §4
Quadruplex DNA [21] = experiment: Binding affinity to human telomeric G-quadruplex DNA assessed as change in melting temperature in presence of KCl by CD spectroscopic method; assay type: nucleic-acid assay; in short: as §3
Quadruplex DNA [22] = experiment: Displacement of thiazole orange from human telomeric G-quadruplex DNA after 5 mins in presence of KCl by fluorescence assay; assay type: nucleic-acid assay; in short: as §4
Quadruplex DNA [23] = experiment: Displacement of thiazole orange from human Bcl2 G-quadruplex DNA after 5 mins in presence of KCl by fluorescence assay; assay type: nucleic-acid assay; in short: as §4
Quadruplex DNA [24] = experiment: Binding affinity to human VEGF G-quadruplex DNA assessed as change in melting temperature in presence of KCl by CD spectroscopic method; assay type: nucleic-acid assay; in short: as §3
Quadruplex DNA [25] = experiment: Binding affinity to human 77-mer c-Myc G-quadruplex DNA assessed as inhibition of Taq DNA polymerase-mediated DNA synthesis by measuring generation of premature chain termination products using 32P-labeled primer after 30 mins by polymerase stop assay; assay type: nucleic-acid assay
In short: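 Template of 10 nM single-stranded 77-mer c-MYC with the G-quadruplex-forming sequence, annealed to 32P-labeled plus cold primer (15 nM) in Tris-HCl pH 7.4 with 5 mM KCl. Annealing was 95 °C for 5 min then slow cooling, with ligand added before annealing. Extension with Taq polymerase (5 mM MgCl2, 0.5 mM DTT, 0.2 mM dNTPs) ran 30 min at 48 or 40 °C. Products were resolved on 15% urea denaturing PAGE and read by phosphorimaging.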

| DC50 (Calf thymus DNA) | Activity (Quadruplex DNA [1]) | Activity (Quadruplex DNA [2]) | ΔTm (Quadruplex DNA [3]) | Activity (Quadruplex DNA [4]) | DC50 (Quadruplex DNA [5]) | ΔTm (Quadruplex DNA [6]) | Activity (Quadruplex DNA [7]) | ΔTm (Quadruplex DNA [8]) | Activity (Quadruplex DNA [9]) | Activity (Quadruplex DNA [10]) | Activity (Quadruplex DNA [11]) | DC50 (Quadruplex DNA [16]) | DC50 (Quadruplex DNA [17]) | ΔTm (Quadruplex DNA [19]) | DC50 (Quadruplex DNA [20]) | ΔTm (Quadruplex DNA [21]) | DC50 (Quadruplex DNA [22]) | DC50 (Quadruplex DNA [23]) | ΔTm (Quadruplex DNA [24]) | Structure (SMILES) | other results |
| --- | --- | --- | --- | --- | --- | --- | --- | --- | --- | --- | --- | --- | --- | --- | --- | --- | --- | --- | --- | --- | --- |
| > 10 µM | Active | Active | 7.53 °C | Active | > 3000 nM | 4.95 °C | inactive | 3.58 °C | Active | Active | Active | > 3000 nM | > 3000 nM | 3.26 °C | > 3000 nM | 7.14 °C | > 3000 nM | > 3000 nM | 4.35 °C | C[N+]1(CCCCN2CCOCC2)CCN(CCCCn2c3ccc(-c4nc5ccc(N6CCOCC6)cc5[nH]4)cc3c3cc(-c4nc5ccc(N6CCOCC6)cc5[nH]4)ccc32)CC1 | Activity (Quadruplex DNA [12]): Active; Activity (Quadruplex DNA [13]): Active; Activity (Quadruplex DNA [14]): Active; Activity (Quadruplex DNA [15]): Active; Activity (Quadruplex DNA [18]): inactive |
| 5.28 µM | Active | Active | 17 °C | Active | 1340 nM | 8.63 °C | Active | 13.2 °C | Active | Active | Active | 1620 nM | 1420 nM | 6.53 °C | 1630 nM | 9.74 °C | 2790 nM | 2860 nM | 12.8 °C | CCn1c2ccc(-c3nc4ccc(N5CCN(CCO)CC5)cc4[nH]3)cc2c2cc(-c3nc4ccc(N5CCN(CCO)CC5)cc4[nH]3)ccc21 | Activity (Quadruplex DNA [25]): Dose-dependent effect; Activity (Quadruplex DNA [12]): Active; Activity (Quadruplex DNA [13]): Active; Activity (Quadruplex DNA [14]): Active; Activity (Quadruplex DNA [15]): Active; Activity (Quadruplex DNA [18]): Active |
| 5.52 µM | Active | Active | 16.6 °C | Active | 740 nM | 8.65 °C | inactive | 12.2 °C | Active | Active | Active | 980 nM | 630 nM | 5.54 °C | 850 nM | 16.9 °C | 1300 nM | 1290 nM | 14.2 °C | CN1CCN(CCCCn2c3ccc(-c4nc5cc(N6CCOCC6)ccc5[nH]4)cc3c3cc(-c4nc5cc(N6CCOCC6)ccc5[nH]4)ccc32)CC1 | Activity (Quadruplex DNA [12]): Active; Activity (Quadruplex DNA [13]): Active; Activity (Quadruplex DNA [14]): Active; Activity (Quadruplex DNA [15]): Active; Activity (Quadruplex DNA [18]): inactive |
| 6.49 µM | Active | Active | 22 °C | Active | 660 nM | 8.86 °C | Active | 25.9 °C | Active | Active | Active | 880 nM | 750 nM | 9.5 °C | 980 nM | 21.2 °C | 1150 nM | 1440 nM | 14.2 °C | CN1CCN(CCCCn2c3ccc(-c4nc5cc(N6CCN(CCO)CC6)ccc5[nH]4)cc3c3cc(-c4nc5cc(N6CCN(CCO)CC6)ccc5[nH]4)ccc32)CC1 | Activity (Quadruplex DNA [12]): Active; Activity (Quadruplex DNA [13]): Active; Activity (Quadruplex DNA [14]): Active; Activity (Quadruplex DNA [15]): Active; Activity (Quadruplex DNA [18]): Active |

| Structure (SMILES) | DC50 (Calf thymus DNA) | Activity (Quadruplex DNA [1]) | Activity (Quadruplex DNA [2]) | ΔTm (Quadruplex DNA [3]) | Activity (Quadruplex DNA [4]) | DC50 (Quadruplex DNA [5]) | ΔTm (Quadruplex DNA [6]) | Activity (Quadruplex DNA [7]) | ΔTm (Quadruplex DNA [8]) | Activity (Quadruplex DNA [9]) | Activity (Quadruplex DNA [10]) | Activity (Quadruplex DNA [11]) | DC50 (Quadruplex DNA [16]) | DC50 (Quadruplex DNA [17]) | ΔTm (Quadruplex DNA [19]) | DC50 (Quadruplex DNA [20]) | ΔTm (Quadruplex DNA [21]) | DC50 (Quadruplex DNA [22]) | DC50 (Quadruplex DNA [23]) | ΔTm (Quadruplex DNA [24]) | other results |
| --- | --- | --- | --- | --- | --- | --- | --- | --- | --- | --- | --- | --- | --- | --- | --- | --- | --- | --- | --- | --- | --- |
| C[n+]1ccc(-c2c3nc(c(-c4cc[n+](C)cc4)c4ccc([nH]4)c(-c4cc[n+](C)cc4)c4nc(c(-c5cc[n+](C)cc5)c5ccc2[nH]5)C=C4)C=C3)cc1 | 0.87 µM |  |  |  |  | 350 nM |  |  |  |  |  |  | 320 nM | 310 nM |  | 380 nM |  | 470 nM | 430 nM |  |  |
| C[n+]1ccc(-c2c3nc(c(-c4cc[n+](C)cc4)c4ccc([nH]4)c(-c4cc[n+](C)cc4)c4ccc([nH]4)c(-c4cc[n+](C)cc4)c4nc2C=C4)C=C3)cc1 |  |  |  | 15.5 °C |  |  | 11 °C |  | 15.1 °C |  |  |  |  |  | 14.3 °C |  | 15.6 °C |  |  | 12.3 °C |  |
